Measurements as given in ChEMBL document CHEMBL4689842, “EUbOPEN Chemogenomics Library wave 1” (2021).
“And” between values parts separate entries of the source, which are not always exact repeats. Identical values can stand only once.

Tests used:
Format in all cases: toxicity, cell-based
Fibroblast [1] = test: Multiplex assay against human fibroblast; conditions: 10 µM, compound concentration 10 uM
Outline: (§1)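 Cells stained live at seeding with Hoechst33342, BioTracker Green Microtubule Cytoskeleton Dye, MitoTracker Red and Annexin V Alexa Fluor 680 were imaged on a CQ1 microscope at 37°C and 5% CO2 after compound addition. Their classification by CellPathfinder machine-learning gating ran from Hoechst high-intensity objects versus normal cells, to healthy, pyknosed or fragmented nuclei among normal cells, to mitotic or apoptotic among pyknosed cells. Tubulin, mitochondrial-mass and membrane-permeability phenotypes are per cents of healthy-nucleus cells.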

HEK-293T [2] = test: Multiplex assay against HEK293T; conditions: human, 10 µM, compound concentration 10 uM; outline: as §1;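 as to Population Tubulin-Different-Phenotype (%): share of the cells with healthy nuclei that show this phenotype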
U2OS [3] = test: Multiplex assay against U2OS; conditions: human, 10 µM, compound concentration 10 uM; outline: as §1
HEK-293T [4] = test: Incucyte cell viability with HEK293T; conditions: human, 10 µM, compound concentration 10 uM; also: filed as whole numbers so only -1 and 0 and 1 occur
Fibroblast [5] = test: Incucyte cell viability with human fibroblast; conditions: 10 µM, compound concentration 10 uM; also: filed as whole numbers so only -1 and 0 and 1 occur
U2OS [6] = test: Incucyte cell viability with U2OS; conditions: human, 10 µM, compound concentration 10 uM; also: filed as whole numbers so only -1 and 0 and 1 occur
[7] = 0 h, replicate number 1, timepoint 0 hours
[8] = 6 h, replicate number 1, timepoint 6 hours
[9] = 12 h, replicate number 1, timepoint 12 hours
[10] = 18 h, replicate number 1, timepoint 18 hours
[11] = 24 h, replicate number 1, timepoint 24 hours

## COc1ccccc1-c1cc(Nc2cccc(CS(N)(=O)=O)c2)ncn1
Fibroblast [1]; 12 h, replicate 1
  Population Apoptotic (%): 70% and 60%
  Population Fragmented Nuclei (%): 24% and 28%
  Population Healthy Nuclei (%): 62% and 53%
  Population Hoechst High Intensity Objects (%): 11% and 10%
  Population Membrane Permeable-Phenotype (%): 9%
  Population Mitochondria Different-Phenotype (%): 4%
  Population Mitotic Cells (%): 29% and 39%
  Population Normal (%): 88% and 89%
  Population Pyknosed Nuclei (%): 13% and 17%
  Total Cell Count: 208 and 254
Fibroblast [1]; 12 h, replicate 2
  Population Apoptotic (%): 50% and 75%
  Population Fragmented Nuclei (%): 63% and 72%
  Population Healthy Nuclei (%): 31% and 20%
  Population Hoechst High Intensity Objects (%): 34% and 40%
  Population Membrane Permeable-Phenotype (%): 16% and 10%
  Population Mitochondria Different-Phenotype (%): 8% and 20%
  Population Mitotic Cells (%): 50% and 25%
  Population Normal (%): 65% and 59%
  Population Pyknosed Nuclei (%): 5% and 8%
  Population Tubulin-Different-Phenotype (%): 25% and 30%
  Total Cell Count: 58 and 84
Fibroblast [1]; 24 h, replicate 1
  Population Apoptotic (%): 75% and 66%
  Population Fragmented Nuclei (%): 25% and 23%
  Population Healthy Nuclei (%): 60% and 57%
  Population Hoechst High Intensity Objects (%): 14% and 10%
  Population Membrane Permeable-Phenotype (%): 7%
  Population Mitochondria Different-Phenotype (%): 4% and 11%
  Population Mitotic Cells (%): 24% and 33%
  Population Normal (%): 85% and 89%
  Population Pyknosed Nuclei (%): 14% and 19%
  Total Cell Count: 267 and 188
Fibroblast [1]; 24 h, replicate 2
  Population Apoptotic (%): 50%
  Population Fragmented Nuclei (%): 54% and 70%
  Population Healthy Nuclei (%): 40% and 26%
  Population Hoechst High Intensity Objects (%): 30% and 28%
  Population Membrane Permeable-Phenotype (%): 21% and 13%
  Population Mitochondria Different-Phenotype (%): 0%
  Population Mitotic Cells (%): 50%
  Population Normal (%): 70% and 71%
  Population Pyknosed Nuclei (%): 5% and 3%
  Population Tubulin-Different-Phenotype (%): 28% and 26%
  Total Cell Count: 50 and 80
HEK-293T [2]; 12 h, replicate 1
  Population Apoptotic (%): 31% and 19%
  Population Fragmented Nuclei (%): 21% and 13%
  Population Healthy Nuclei (%): 58% and 71%
  Population Hoechst High Intensity Objects (%): 17% and 8%
  Population Membrane Permeable-Phenotype (%): 3%
  Population Mitochondria Different-Phenotype (%): 6% and 5%
  Population Mitotic Cells (%): 68% and 80%
  Population Normal (%): 82% and 91%
  Population Pyknosed Nuclei (%): 20% and 15%
  Population Tubulin-Different-Phenotype (%): 5% and 3%
  Total Cell Count: 577 and 663
HEK-293T [2]; 12 h, replicate 2
  Population Apoptotic (%): 8% and 20%
  Population Fragmented Nuclei (%): 11% and 9%
  Population Healthy Nuclei (%): 84% and 85%
  Population Hoechst High Intensity Objects (%): 1% and 3%
  Population Membrane Permeable-Phenotype (%): 2% and 0%
  Population Mitochondria Different-Phenotype (%): 7% and 12%
  Population Mitotic Cells (%): 91%
  Population Normal (%): 98% and 96%
  Population Pyknosed Nuclei (%): 4% and 5%
  Population Tubulin-Different-Phenotype (%): 6% and 7%
  Total Cell Count: 2027 and 1134
HEK-293T [2]; 24 h, replicate 1
  Population Apoptotic (%): 24% and 33%
  Population Fragmented Nuclei (%): 14% and 19%
  Population Healthy Nuclei (%): 76% and 63%
  Population Hoechst High Intensity Objects (%): 4% and 13%
  Population Membrane Permeable-Phenotype (%): 8%
  Population Mitochondria Different-Phenotype (%): 3% and 5%
  Population Mitotic Cells (%): 75% and 66%
  Population Normal (%): 95% and 86%
  Population Pyknosed Nuclei (%): 8% and 17%
  Population Tubulin-Different-Phenotype (%): 6%
  Total Cell Count: 801 and 590
HEK-293T [2]; 24 h, replicate 2
  Population Apoptotic (%): 11% and 13%
  Population Healthy Nuclei (%): 66% and 86%
  Population Hoechst High Intensity Objects (%): 3%
  Population Membrane Permeable-Phenotype (%): 6% and 3%
  Population Mitotic Cells (%): 88% and 86%
  Population Normal (%): 96%
  Population Pyknosed Nuclei (%): 2% and 4%
  Population Tubulin-Different-Phenotype (%): 9% and 23%
  Total Cell Count: 3407 and 1342
U2OS [3]; 12 h, replicate 1
  Population Apoptotic (%): 53% and 27%
  Population Fragmented Nuclei (%): 10% and 8%
  Population Healthy Nuclei (%): 82% and 84%
  Population Membrane Permeable-Phenotype (%): 13% and 7%
  Population Mitochondria Different-Phenotype (%): 23% and 20%
  Population Mitotic Cells (%): 46% and 72%
  Population Normal (%): 93% and 98%
  Population Pyknosed Nuclei (%): 7% and 6%
  Population Tubulin-Different-Phenotype (%): 19% and 10%
  Total Cell Count: 160 and 443
U2OS [3]; 12 h, replicate 2
  Population Apoptotic (%): 0% and 25%
  Population Fragmented Nuclei (%): 9%
  Population Healthy Nuclei (%): 75% and 86%
  Population Hoechst High Intensity Objects (%): 16% and 11%
  Population Membrane Permeable-Phenotype (%): 17% and 9%
  Population Mitochondria Different-Phenotype (%): 21%
  Population Mitotic Cells (%): 100% and 75%
  Population Normal (%): 83% and 88%
  Population Tubulin-Different-Phenotype (%): 12% and 34%
  Total Cell Count: 138 and 311
U2OS [3]; 24 h, replicate 1
  Population Apoptotic (%): 68% and 25%
  Population Healthy Nuclei (%): 79% and 93%
  Population Hoechst High Intensity Objects (%): 3% and 2%
  Population Membrane Permeable-Phenotype (%): 16% and 7%
  Population Mitochondria Different-Phenotype (%): 30% and 18%
  Population Mitotic Cells (%): 31% and 75%
  Population Normal (%): 96% and 97%
  Population Tubulin-Different-Phenotype (%): 22%
  Total Cell Count: 230 and 545
U2OS [3]; 24 h, replicate 2
  Population Apoptotic (%): 62% and 50%
  Population Healthy Nuclei (%): 63% and 91%
  Population Mitochondria Different-Phenotype (%): 33% and 31%
  Population Mitotic Cells (%): 37% and 50%
  Population Normal (%): 78% and 93%
  Population Tubulin-Different-Phenotype (%): 23% and 33%
  Total Cell Count: 157 and 384
HEK-293T [4]; [7]
  Growth Rate: 0
HEK-293T [4]; [8]
  Growth Rate: 0
HEK-293T [4]; [9]
  Growth Rate: 0
HEK-293T [4]; [10]
  Growth Rate: 0
HEK-293T [4]; [11]
  Growth Rate: 0
Fibroblast [5]; [7]
  Growth Rate: 0
Fibroblast [5]; [8]
  Growth Rate: 0
Fibroblast [5]; 6 h, replicate number 2, timepoint 6 hours
  Growth Rate: 1
Fibroblast [5]; [9]
  Growth Rate: 0
Fibroblast [5]; [10]
  Growth Rate: 0
Fibroblast [5]; [11]
  Growth Rate: 0
U2OS [6]; [7]
  Growth Rate: 0
U2OS [6]; [8]
  Growth Rate: 0
U2OS [6]; [9]
  Growth Rate: 0
U2OS [6]; [10]
  Growth Rate: 0
U2OS [6]; [11]
  Growth Rate: 0
